Here are results for six compounds from ChEMBL document CHEMBL1157190, “Design, synthesis, and anticonvulsant activity of N-phenylamino derivatives of 3,3-dialkyl-pyrrolidine-2,5-diones and hexahydro-isoindole-1,3-diones” (Bioorg Med Chem, 2008).

SMILES strings stand for the structures. Calls of active or inactive are those of the source. No cut-off for these calls is given here. A value given as a limit tells only on which side of the number the result lay.

Series [1] relates to Mus musculus. In words: Anticonvulsant activity in ip dosed CF1 albino mouse assessed as inhibition of maximal electroshock-induced electrical stimulus after 0.5 hr. The series is classed as functional. Summed up:
(§1)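 Male CF-1 mice injected intraperitoneally at 30, 100 and 300 mg/kg, suspended in 0.5% methylcellulose/water. MES or subcutaneous pentylenetetrazole challenge at 0.5 and 4 h; selected compounds also at 1 or 2 h.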

For series [2], the system named is Mus musculus. In words: Anticonvulsant activity in ip dosed CF1 albino mouse assessed as inhibition of subcutaneous pentylenetetrazole-induced electrical stimulus after 0.5 hr. It counts as functional. Summed up:
as §1

Series [3] deals with Mus musculus. In words: Neurotoxicity in ip dosed CF1 albino mouse after 0.5 hr by rotarod test. The series is classed as toxicity, organism-based. To be noted: in vivo. The essentials:
(§2)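 CF-1 mice given 30, 100 or 300 mg/kg ip in 0.5% methylcellulose/water, examined at 0.5 and 4 h. Rotorod test: neurotoxicity is the inability to keep equilibrium on the rod for a given time. Value is the minimum dose giving motor impairment; a dash means none at 300 mg/kg.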

For series [4], the system named is Mus musculus. In words: Neurotoxicity in ip dosed CF1 albino mouse after 4 hrs by rotarod test. It counts as toxicity, organism-based. To be noted: in vivo. The essentials: as §2
In series [5] the test system is Rattus norvegicus. In words: Anticonvulsant activity in Sprague-Dawley rat assessed as protection against seizure at 30 mg/kg, po after 0.5 hr by maximal electroshock test. The series is classed as functional. Summed up: (§3)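 Male Sprague–Dawley rats; compound suspended in 0.5% methylcellulose/water and given orally at a fixed 30 mg/kg, four rats per time point. MES test run at 0.25, 0.5, 1, 2 and 4 h after dosing, with motor impairment checked in parallel. Read-out: number of rats of four protected.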

Series [6] has as its system Rattus norvegicus. In words: Anticonvulsant activity in Sprague-Dawley rat assessed as protection against seizure at 30 mg/kg, po after 1 hr by maximal electroshock test. It counts as functional. The essentials:
as §3

In series [7] the test system is Rattus norvegicus. In words: Anticonvulsant activity in Sprague-Dawley rat assessed as protection against seizure at 30 mg/kg, po after 4 hrs by maximal electroshock test. It counts as functional. Summed up:
as §3

A short description of series [8]: Neurotoxicity in po dosed Sprague-Dawley rat after 2 hrs by rotarod test. It counts as toxicity, organism-based. To be noted: in vivo.
Series [9] is described as follows: Lipophilicity, log kw of compound by RP-HPLC. It counts as physicochemical. Summed up: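 RP-HPLC on a C18 end-capped column at room temperature, with UV detection at 214 nm and uracil as the unretained marker. Capacity factor k = (tr − t0)/t0, from the mean of three measurement sets. log k extrapolated to 100% water (log k = log kw − Sφ) to give log kw.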

Series [10] concerns Rattus norvegicus. In words: Anticonvulsant activity in Sprague-Dawley rat assessed as protection against seizure at 30 mg/kg, po after 0.25 hr by maximal electroshock test. It counts as functional. Summed up:
as §3

Series [11] has as its system Rattus norvegicus. In words: Anticonvulsant activity in Sprague-Dawley rat assessed as protection against seizure at 30 mg/kg, po after 2 hrs by maximal electroshock test. The series is classed as functional. Summed up:
as §3

Series [12] concerns Rattus norvegicus. In words: Anticonvulsant activity in po dosed Sprague-Dawley rat assessed as inhibition of maximal electroshock-induced electrical stimulus after 0.5 hr. It counts as functional. The essentials:
(§4)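 Oral dosing in male Sprague–Dawley rats at the previously estimated time of peak effect. Groups of eight rats received various doses until at least three points fell between 10 and 90% MES protection or minimal neurotoxicity (rotorod). ED50 and TD50 with 95% confidence intervals from regression of the plotted data; protective index = TD50/ED50.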

The nature of series [13]: Neurotoxicity in po dosed Sprague-Dawley rat after 0.5 hr by rotarod test. It counts as toxicity, organism-based. To be noted: in vivo. Summed up: as §4
The species named for series [14] is Rattus norvegicus. In words: Protective index, ratio of TD50 for Sprague-Dawley rat by rotarod test to ED50 for Sprague-Dawley rat by MES test after 0.5 hr. The series is classed as functional. The essentials:
as §4

Series [15] concerns Mus musculus. In words: Anticonvulsant activity in ip dosed CF1 albino mouse assessed as inhibition of maximal electroshock-induced electrical stimulus at 300 mg/kg after 4 hrs. Set-up: dose 300 mg/kg. It counts as functional, organism-based. Summed up:
as §1

The test system of series [16] is Mus musculus. In words: Anticonvulsant activity in ip dosed CF1 albino mouse assessed as inhibition of subcutaneous pentylenetetrazole-induced electrical stimulus at 300 mg/kg after 4 hrs. More on the design: dose 300 mg/kg. It counts as functional, organism-based. Summed up: as §1
Series [17] deals with Mus musculus. In words: Neurotoxicity in ip dosed CF1 albino mouse at 300 mg/kg after 4 hrs by rotarod test. More on the design: dose 300 mg/kg, route intraperitoneal. It counts as toxicity, organism-based. The conditions noted are these: in vivo. Summed up:
as §2

The subject of series [18] is Rattus norvegicus. In words: Antiepileptic activity in pilocarpine-induced status prevention in Sprague-Dawley rat assessed as weight change in post first stage 3 seizure at 450 mg/kg after 24 hrs. The series is classed as functional. Summed up: (§5)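 Pilocarpine-induced status prevention in rats. Compound given ip at time zero (65 or 450 mg/kg), followed by a challenge dose of pilocarpine. Seizure severity scored on the Racine scale. Average weight change (g, ±SEM) recorded for protected and non-protected rats.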

Series [19] relates to Mus musculus. In words: Anticonvulsant activity in ip dosed CF1 albino mouse assessed as inhibition of maximal electroshock-induced electrical stimulus at 300 mg/kg after 0.5 hr. It counts as functional, organism-based. Set-up: dose 300 mg/kg. Summed up: as §1
Series [20] relates to Mus musculus. In words: Anticonvulsant activity in ip dosed CF1 albino mouse assessed as inhibition of subcutaneous pentylenetetrazole-induced electrical stimulus at 300 mg/kg after 0.5 hr. More on the design: dose 300 mg/kg. The series is classed as functional, organism-based. Summed up:
as §1

In series [21] the test system is Mus musculus. In words: Anticonvulsant activity in ip dosed CF1 albino mouse assessed as inhibition of maximal electroshock-induced electrical stimulus after 4 hrs. The series is classed as functional. Summed up:
as §1

In series [22] the test system is Mus musculus. In words: Anticonvulsant activity in ip dosed CF1 albino mouse assessed as inhibition of subcutaneous pentylenetetrazole-induced electrical stimulus after 4 hrs. It counts as functional. Summed up: as §1
Series [23] has as its system Mus musculus. In words: Anticonvulsant activity in ip dosed CF1 albino mouse assessed as inhibition of maximal electroshock-induced electrical stimulus after 2 hrs. It counts as functional. The essentials:
as §1

Series [24] deals with Rattus norvegicus. In words: Antiepileptic activity in pilocarpine-induced status prevention in Sprague-Dawley rat assessed as weight change in post first stage 3 seizure at 65 mg/kg after 24 hrs. The series is classed as functional. The essentials:
as §5

Series [25] is filed under the species Rattus norvegicus. In words: Anticonvulsant activity in rat assessed as inhibition of maximal electroshock-induced electrical stimulus. It counts as functional.
Series [26] is filed under the species Rattus norvegicus. In words: Protective index, ratio of TD50 for rat by rotarod test to ED50 for rat by MES test. The series is classed as functional.

Consider `O=C1NC(=O)C(c2ccccc2)(c2ccccc2)N1` [PHENYTOIN], for which the Activity is 30 mg/kg in the series on Mus musculus [1], 30 mg/kg with Mus musculus [2], 100 mg/kg in the series with Mus musculus [3] and 100 mg/kg in the series with Mus musculus [4]. The result with Rattus norvegicus [5] was Active. The result in the series on Rattus norvegicus [6] and in the series on Rattus norvegicus [7] was inactive. Also, the TD50 at 2 h in series [8] was above 500 mg/kg.
In the case of `CC1(C)CC(=O)N(Nc2ccccc2)C1=O`, the Activity is 300 mg/kg in the series on Mus musculus [1]; 300 mg/kg in the series on Mus musculus [2]; 100 mg/kg in the series on Mus musculus [3]; 25% with Rattus norvegicus [10]; 50% in the series with Rattus norvegicus [6]; “Not Active” in the series with Mus musculus [17]. The “log K” value in [9] turned out to be 1.471. Moreover, the result in the series with Rattus norvegicus [5], with Rattus norvegicus [11], with Rattus norvegicus [7], with Mus musculus [15] and in the series on Mus musculus [16] was inactive. Moreover, the ED50 in the series with Rattus norvegicus [12] amounted to 69.9 mg/kg. This compound showed a TD50 at 0.5 h in [13] of 500 mg/kg. The “Ratio TD50/ED50” value in the series listed under Rattus norvegicus [14] is recorded as 7.15.
In the case of `Cc1ccc(NN2C(=O)C3CCCCC3C2=O)cc1` (centres undefined), the Activity was 300 mg/kg with Mus musculus [3], 10.2 g in the series with Rattus norvegicus [18] and “Not Active” in the series on Mus musculus [17]. Moreover, the “log K” value in series [9] came to 2.028. For the same compound, the result in the series with Mus musculus [19], in the series on Mus musculus [20], with Mus musculus [15] and with Mus musculus [16] was inactive.
Turning to `CCC1(CC)CC(=O)N(Nc2ccc(Cl)cc2)C1=O`, the Activity in the series with Mus musculus [2] was found to be 100 mg/kg; in the series on Mus musculus [21], 300 mg/kg; in the series with Mus musculus [22], 300 mg/kg; in the series with Mus musculus [3] it was 300 mg/kg; in the series with Mus musculus [4], 300 mg/kg; with Mus musculus [23], 100 mg/kg. Besides, the “log K” value in series [9] worked out at 2.314. Besides, the outcome with Mus musculus [19] was inactive.
Take `CC1(C)CC(=O)N(Nc2cccc(Cl)c2)C1=O`: the Activity in the series on Mus musculus [1] is 100 mg/kg; in the series on Mus musculus [3], 300 mg/kg; with Rattus norvegicus [24] it was 15 g; in the series with Mus musculus [17], “Not Active”. In addition, the “log K” value in [9] is on record as 2.071. Besides, the outcome in the series with Mus musculus [20], with Mus musculus [15] and in the series on Mus musculus [16] was inactive.
Turning to `O=C1CC2(CCCC2)C(=O)N1Nc1ccccc1`, the ED50 in the series listed under Rattus norvegicus [25] was 76.3 mg/kg. In addition, in the series listed under Rattus norvegicus [26], the “Ratio TD50/ED50” value amounted to 3.44.
